# Experimental data of several laboratories.
# Compare with care: the assays were run in different laboratories.
SMILES,tested on,test,test system,setting,endpoint,result
O=C1O[C@H]2[C@@H]3OC(=O)c4cc(O)c(O)c(O)c4-c4c(O)c(O)c5oc(=O)c6c(c(O)c(O)c7oc(=O)c4c5c76)-c4c(cc(O)c(O)c4O)C(=O)OC[C@H]3OC(O)[C@@H]2OC(=O)c2cc(O)c(O)c(O)c2-c2c1cc(O)c(O)c2O (mixture of isomers),Streptococcus gordonii,"microbial growth, disc diffusion",,500 µg/disc,inhibition zone,14.2 mm
Cc1n[nH]c2ccc3nc(-c4ccc(C(=O)NCCN(C)C)cc4)c4c(c3c12)CCCC4,G-361,cell growth or viability,,72 h,GI50,3.49 µM
FC(F)(F)c1ccc(-c2cc(CNc3cccc4cccnc34)on2)cc1,Z-138,"cell growth or viability, MTS",,72 h,IC50,85.9 µM
Cc1cccc(N=C2C(=O)N(Cc3ccc(Br)cc3)c3ccccc32)c1,B16,"cell growth or viability, MTT",,48 h,IC50,6.87 µM
C[C@@H](O)[C@H]1C(=O)N2C(C(=O)O)=C(S[C@@H]3CN[C@H](C(=O)N(C)C)C3)[C@H](C)[C@H]12,Acinetobacter baumannii,"microbial growth, broth dilution",ATCCBAA1605,,MIC,16 µg/mL
C[C@@H]1O[C@@H](OC[C@H]2O[C@@H](Oc3c(-c4ccc(O)c(O)c4)oc4cc(O)cc(O)c4c3=O)[C@H](O)[C@@H](O)[C@@H]2O)[C@H](O)[C@H](O)[C@H]1O,Streptococcus gordonii,"microbial killing, broth dilution",,,MBC,400 µg/mL
COc1cc(N=C2C(=O)Nc3ccccc32)cc(OC)c1,B16,"cell growth or viability, MTT",,48 h,IC50,3.02 µM
CNC(C)C1CCC(N)C(OC2C(N)CC(N)C(OC3OCC(C)(O)C(NC)C3O)C2O)O1 (centres unmarked),Acinetobacter baumannii,"microbial killing, broth dilution",ATCC19606,24 h,MBC,32 mM
O=C1C(=Nc2ccc(Cl)cc2)c2ccccc2N1Cc1ccc(Br)cc1,B16,"cell growth or viability, MTT",,48 h,IC50,14.1 µM
CNC(C)C1CCC(N)C(OC2C(N)CC(N)C(OC3OCC(C)(O)C(NC)C3O)C2O)O1 (centres unmarked),Acinetobacter baumannii,"microbial growth, broth dilution",ATCC19606,,MIC,16 µg/mL
Oc1cc(O)c2c(c1)O[C@H](c1cc(O)c(O)c(O)c1)[C@@H](O)C2,Streptococcus gordonii,"microbial growth, broth dilution",,24 h,MIC,25 µg/mL
O=C1C(=Nc2cccc(Cl)c2)c2ccccc2N1Cc1ccc([N+](=O)[O-])cc1,B16,"cell growth or viability, MTT",,48 h,IC50,0.55 µM
O=C1OC[C@H]2OC(O)[C@H](O)[C@@H](O)[C@@H]2OC(=O)c2cc(O)c(O)c(O)c2-c2c(O)c(O)c3oc(=O)c4c(c(O)c(O)c5oc(=O)c2c3c54)-c2c1cc(O)c(O)c2O (mixture of isomers),Streptococcus gordonii,"microbial killing, broth dilution",,,MBC,400 µg/mL
CC1(C)S[C@@H]2[C@H](NC(=O)[C@H](N)c3ccc(O)cc3)C(=O)N2[C@H]1C(=O)O,Acinetobacter baumannii,"microbial growth, broth dilution",ATCC19606,,MIC,> 64 µg/mL
O=C1Nc2ccccc2C1=Nc1ccc(Cl)cc1,B16,"cell growth or viability, MTT",,48 h,IC50,32.6 µM
O=C(O[C@@H]1O[C@@H]2COC(=O)c3cc(O)c(O)c(O)c3-c3c(cc(O)c(O)c3O)C(=O)O[C@H]([C@H]1O)[C@@H]2O)c1cc(O)c(O)c(O)c1,Streptococcus gordonii,"microbial growth, broth dilution",,24 h,MIC,100 µg/mL
CO/N=C(\C(=O)N[C@@H]1C(=O)N2C(C(=O)O)=CCS[C@H]12)c1csc(N)n1,Acinetobacter baumannii,"microbial growth, broth dilution",ATCCBAA1605,,MIC,> 64 µg/mL
